Usually IC50 stands for the concentration at which inhibition is half-maximal. High values mean weaker potency, low ones greater potency. What is called Inhibition is the change of the read-out against control, counted positive when it falls. Low values mean a weak effect, high ones a strong effect. In general, inhibition refers to the drop in the measured response relative to a control, in per cent. A higher inhibition goes with a response far below the control.

Assay [1] relates to rhinovirus A1B. The assay can be described thus: (§1) Compound was tested for its inhibitory concentration against rhinovirus 1B through plaque-inhibition assay at 50 ug/disk using monolayers of M-HeLa cells. It is filed as functional, organism-based, rhinovirus type 1b. The following applies: Rhinovirus A. Summed up:
(§2)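 The 50% inhibitory concentration against rhinovirus serotype 1B was measured in M-HeLa cells, with plaque-reduction run as described previously. 4',6-Dichloroflavan was run alongside as the reference.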

The test system of assay [2] is rhinovirus A1B. Nature of the assay: Compound at 40 uM was tested for its percentage inhibitory concentration against rhinovirus 1B through plaque-inhibition assay at 50 ug/disk using monolayers of M-HeLa cells. It is filed as functional, rhinovirus type 1b.
In assay [3] the test system is rhinovirus A1B. The assay can be described thus: Compound was tested for its percentage inhibitory concentration through plaque-inhibition assay at 50 microg per disk using monolayers of M-HeLa cells. Format: functional, rhinovirus type 1b. The following applies: Rhinovirus A.
The test system of assay [4] is rhinovirus A1B. The assay can be described thus: Compound at 8 uM was tested for its percentage inhibitory concentration against rhinovirus 1B through plaque-inhibition assay at 50 ug/disk using monolayers of M-HeLa cells. Format: functional, rhinovirus type 1b.
Assay [5] deals with rhinovirus A1B. The assay is described as §1. Format: functional, rhinovirus type 1b. Particulars: Rhinovirus A. The procedure, abridged: as §2

With `Cc1ccc(Cn2c(=O)n(C)c3c(N(C)C)nc(C(F)(F)F)nc32)cc1`, the IC50 in the assay with rhinovirus A1B [1] was determined as 15000 nM.
Still for that read-out and setting: to `Cc1ccc(Cn2c(N)nc3c(N(C)C)nc(C(F)(F)F)nc32)cc1` belongs 360 nM.
On the same count and under the same terms, to `CNc1nc2c(N(C)C)nc(C(F)(F)F)nc2n1Cc1ccc(C)cc1` belongs 2900 nM.
Turning to `Cc1ccc(Cn2c(NCc3ccccc3)nc3c(N(C)C)nc(C(F)(F)F)nc32)cc1`, in the assay with rhinovirus A1B [2], the Inhibition was 20%.
As to `Cc1ccc(Cn2c(SCc3ccccc3)nc3c(N(C)C)nc(C(F)(F)F)nc32)cc1`, in the assay with rhinovirus A1B [3], the inhibition at 50 µg/disc was found to be 25%.
With `Cc1ccc(Cn2c(N(C)C)nc3c(N(C)C)nc(C(F)(F)F)nc32)cc1`, the Inhibition with rhinovirus A1B [4] was found to be 40%.
The compound `CSc1nc2c(N(C)C)nc(C(F)(F)F)nc2n1Cc1ccc(C)cc1` came in with an inhibition at 50 µg/disc in the assay on rhinovirus A1B [5] of 15%.
`Cc1ccc(Cn2c(Br)nc3c(N(C)C)nc(C(F)(F)F)nc32)cc1`: in the assay with rhinovirus A1B [1], the IC50 was 1400 nM.
Compound `Cc1ccc(Cn2c(O)nc3c(N(C)C)nc(C(F)(F)F)nc32)cc1` came in with an Inhibition in the assay with rhinovirus A1B [2] of 25%.
In the assay with rhinovirus A1B [1], `Cc1ccc(Cn2c(NCCO)nc3c(N(C)C)nc(C(F)(F)F)nc32)cc1` showed an IC50 of 8600 nM.
As to `Cc1ccc(Cn2c(S)nc3c(N(C)C)nc(C(F)(F)F)nc32)cc1`, in the assay on rhinovirus A1B [1], 20000 nM corresponded to half-maximal inhibition (IC50).
For `Cc1ccc(Cn2c(S(C)(=O)=O)nc3c(N(C)C)nc(C(F)(F)F)nc32)cc1`, the Inhibition in the assay with rhinovirus A1B [2] was determined as 37%.
With `Cc1ccc(Cn2cnc3c(N(C)C)nc(C(F)(F)F)nc32)cc1`, the IC50 in the assay on rhinovirus A1B [1] amounted to 30 nM.
Regarding `CC(=O)Nc1nc2c(N(C)C)nc(C(F)(F)F)nc2n1Cc1ccc(C)cc1`, the Inhibition in the assay with rhinovirus A1B [2] is reported as 22%.
Same read-out and setting: the figure for `Cc1ccc(Cn2c([S+](C)[O-])nc3c(N(C)C)nc(C(F)(F)F)nc32)cc1` (stereo not given) is 27%.

For the origin of these results see ChEMBL document CHEMBL1125834, “Synthesis and antirhinovirus activity of 8-substituted analogues of 6-(dimethylamino)-9-(4-methylbenzyl)-2-(trifluoromethyl)-9H-purine” (J Med Chem, 1991).
